Assays:
[1] = molecular target: T1, Xaa-Pro dipeptidase (Homo sapiens) (UniProt P12955); assay: Activity of prolidase in human HeLa cells measured per gram of protein in presence of Cbz-pro; type: cell-based
T1 sequence (whole entry): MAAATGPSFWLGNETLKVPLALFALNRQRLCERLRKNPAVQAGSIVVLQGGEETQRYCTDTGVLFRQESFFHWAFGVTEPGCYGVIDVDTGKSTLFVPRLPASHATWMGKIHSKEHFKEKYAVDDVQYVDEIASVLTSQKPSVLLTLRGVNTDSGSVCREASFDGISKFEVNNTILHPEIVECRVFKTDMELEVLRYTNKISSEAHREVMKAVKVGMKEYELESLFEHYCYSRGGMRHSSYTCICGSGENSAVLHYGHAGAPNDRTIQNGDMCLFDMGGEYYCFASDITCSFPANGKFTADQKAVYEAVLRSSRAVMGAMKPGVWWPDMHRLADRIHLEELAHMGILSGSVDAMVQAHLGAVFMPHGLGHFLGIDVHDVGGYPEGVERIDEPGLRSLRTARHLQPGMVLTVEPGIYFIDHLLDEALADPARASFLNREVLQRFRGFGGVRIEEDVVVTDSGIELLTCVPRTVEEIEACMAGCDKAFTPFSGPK
How it was run: (§1)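 Cells were grown to 90% confluence, trypsinized, PBS-washed, and lysed in 1% Triton X-100/PBS. Lysate was spun 18,000 rpm, 30 min, 4 °C. Supernatant was activated 2 h at 37 °C with Tris–HCl/200 mM MnCl2/30 mM glutathione. 1 mM Pro-MTX was then added at 37 °C, sampled at 15, 30 and 60 min, and TFA-quenched. Proline was read colorimetrically; specific activity is per µg protein. Cbz-Pro inhibitor was equimolar.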

[2] = molecular target: T1, Xaa-Pro dipeptidase (Homo sapiens); assay: Activity of prolidase in human Caco-2 cells measured per gram of protein; type: cell-based; how it was run: as §1
[3] = molecular target: T1, Xaa-Pro dipeptidase (Homo sapiens); assay: Activity of prolidase in human Caco-2 cells measured per gram of protein in presence of Cbz-pro; type: cell-based; how it was run: as §1
Sus scrofa [4] = organism: Sus scrofa; assay: Activity of pig kidney prolidase measured per gram of protein
How it was run: (§2)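 Pro-MTX (1 mM) hydrolysed by porcine kidney prolidase at 40 °C. Enzyme was first activated 30 min at 40 °C in 50 mM Tris–HCl (pH 8.0) with 200 mM MnCl2 and 30 mM glutathione. Samples were taken at 15 min, 30 min and 1 h and quenched with equal volume 10% TFA. Released proline was assayed colorimetrically (Chinard's reagent, 90 °C 10 min, A495). Inhibitor runs added Cbz-Pro equimolar to substrate.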

[5] = molecular target: T1, Xaa-Pro dipeptidase (Homo sapiens); assay: Activity of prolidase in human HeLa cells measured per gram of protein; type: cell-based; how it was run: as §1
MDA-MB-231 = assay: Cytotoxicity against human MDA-MB-231 cells assessed as cell viability by XTT assay; type: functional, cell-based
How it was run: (§3)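 Cells were seeded at 5 × 10^4 per well and grown 48 h at 37 °C, 5% CO2, before medium renewal. Drugs were added at a range of concentrations for 24 h. XTT was added for 4 h, then absorbance read at 490 nm against medium-only controls. Viability was plotted versus concentration to estimate EC50 (mean ± SD, n = 3).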

MCF7 = assay: Cytotoxicity against human MCF7 cells assessed as cell viability by XTT assay; type: functional, cell-based; how it was run: as §3
[6] = Chemical stability of the compound in phosphate buffer saline of pH 7.4; type: physicochemical
Caco-2 = assay: Cytotoxicity against human Caco-2 cells assessed as cell viability by XTT assay; type: functional, cell-based; how it was run: as §3
Sus scrofa [7] = organism: Sus scrofa; assay: Activity of pig kidney prolidase measured per gram of protein in presence of Cbz-pro; how it was run: as §2

Activity [1] [pmol/min]	Activity [2] [pmol/min]	Activity [3] [pmol/min]	Activity (Sus scrofa [4]) [pmol/min]	Activity [5] [pmol/min]	Stability [6]	Activity (Sus scrofa [7]) [pmol/min]	SMILES	EC50 (MDA-MB-231) [µM]	EC50 (MCF7) [µM]	EC50 (Caco-2) [µM]
0.19	0.42	0.28	19	0.35	Stable	8.15	CN(Cc1cnc2nc(N)nc(N)c2n1)c1ccc(C(=O)N[C@H](CCC(=O)O)C(=O)N2CCC[C@@H]2C(=O)O)cc1	11	5.2	5.6
–	–	–	–	–	–	–	CN(Cc1cnc2nc(N)nc(N)c2n1)c1ccc(C(=O)N[C@@H](CCC(=O)O)C(=O)O)cc1 [METHOTREXATE]	80	0.9	1.1
